Assay results as given in ChEMBL document CHEMBL4043205, “Picomolar inhibition of β-galactosidase (bovine liver) attributed to loop closure” (Bioorg Med Chem, 2017).
Calls of active or inactive are those of the source. The rule behind the calls is not given here.

How the values were obtained:
Beta-galactosidase [1] = molecular target: T1, Beta-galactosidase (Bos taurus, UniProt Q58D55); assay: Inhibition of bovine liver beta-galactosidase pre-incubated for 30 mins with 4-nitrophenyl-beta-D-galactopyranoside substrate before enzyme addition measured over 45 mins at 27 secs intervals by UV/Vis based spectroscopy
T1 sequence (Q58D55 whole entry): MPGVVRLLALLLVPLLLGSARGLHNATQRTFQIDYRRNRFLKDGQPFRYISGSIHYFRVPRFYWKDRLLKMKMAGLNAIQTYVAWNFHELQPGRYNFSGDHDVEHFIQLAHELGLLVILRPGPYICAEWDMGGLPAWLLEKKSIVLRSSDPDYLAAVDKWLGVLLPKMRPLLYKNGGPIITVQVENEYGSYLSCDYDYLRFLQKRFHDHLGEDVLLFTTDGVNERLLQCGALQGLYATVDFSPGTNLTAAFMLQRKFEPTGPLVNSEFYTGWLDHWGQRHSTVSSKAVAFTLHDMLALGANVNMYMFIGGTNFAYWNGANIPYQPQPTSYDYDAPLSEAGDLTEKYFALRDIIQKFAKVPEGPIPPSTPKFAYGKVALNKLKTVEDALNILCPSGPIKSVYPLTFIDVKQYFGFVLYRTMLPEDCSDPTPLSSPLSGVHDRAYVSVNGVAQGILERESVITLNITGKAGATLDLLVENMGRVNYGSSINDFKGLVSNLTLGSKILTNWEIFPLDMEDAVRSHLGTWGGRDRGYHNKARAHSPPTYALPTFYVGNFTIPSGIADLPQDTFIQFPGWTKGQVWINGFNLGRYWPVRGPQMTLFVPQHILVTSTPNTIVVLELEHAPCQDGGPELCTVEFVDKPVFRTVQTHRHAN
Procedure, shortened: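 Bovine liver enzyme (stock aliquot thawed, diluted in 5 mM HEPES, kept on ice). Varied 4-nitrophenyl-β-D-galactopyranoside with fixed inhibitor, pH 7.50 HEPES, equilibrated 30 °C 30 min before enzyme; 405 nm read for 45 min. Initial rates via ε 13,300 M−1 cm−1, fitted Michaelis-Menten at ≥2 inhibitor levels; competitive Ki from K′m = Km(1+[I]/Ki); duplicates, Lineweaver-Burk check.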

Aspergillus oryzae [2] = assay: Inhibition of Aspergillus oryzae beta-galactosidase using 2-chloro-4-nitrophenyl b-dgalactopyranoside substrate by Eddie-Hofstee plot
Beta-galactosidase [3] = molecular target: T1, Beta-galactosidase; assay: Inhibition of bovine liver beta-galactosidase using 4-nitrophenyl-beta-D-galactopyranoside substrate measured over 240 mins at 10 mins intervals by UV/Vis spectroscopy
Procedure, shortened: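 Bovine liver enzyme in 5 mM HEPES pH 7.50; 4-nitrophenyl-β-D-galactopyranoside mixed with 11 inhibitor dilutions (stocks 0.005–200 μM), equilibrated 30 °C 30 min, then enzyme added. Absorbance at 405 nm followed 240 min; final reads converted to percent inhibition against buffer control, plotted versus log inhibitor concentration; duplicates.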

[4] = molecular target: T2, Beta-galactosidase (Bos taurus) (UniProt Q58D55); assay: Competitive inhibition of bovine liver beta-galactosidase using 4-nitrophenyl-beta-D-galactopyranoside substrate measured over 240 mins at 10 mins intervals by UV/Vis spectroscopy based Lineweaver-Burk plot
T2 sequence (whole entry): T1 sequence (Q58D55 whole entry)

[5] = molecular target: T2, Beta-galactosidase (Bos taurus); assay: Binding affinity to bovine liver beta-galactosidase assessed as induction of changes in enzyme molar ellipticity by CD spectroscopy
Procedure, shortened: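 The bovine liver enzyme stock was diluted in 5 mM HEPES and kept on ice. It was mixed 1:1 by volume with aqueous inhibitor stock and equilibrated. Ellipticity was recorded from 190–275 nm at 0.5 nm resolution in a 10 mm path cell, averaging 5 scans. Spectra were background-corrected for unbound inhibitor and buffer.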

Aspergillus oryzae [6] = assay: Inhibition of Aspergillus oryzae beta-galactosidase using 2-chloro-4-nitrophenyl b-dgalactopyranoside substrate by Lineweaver-Burk plot
[7] = Inhibition of Aspergillus oryzae beta-galactosidase using 2-chloro-4-nitrophenyl b-dgalactopyranoside substrate relative to control
Aspergillus oryzae [8] = assay: Binding affinity to Aspergillus oryzae beta-galactosidase assessed as induction of changes in enzyme molar ellipticity by CD spectroscopy
[9] = Inhibition of Aspergillus oryzae beta-galactosidase using 2-chloro-4-nitrophenyl b-dgalactopyranoside substrate
[10] = molecular target: T2, Beta-galactosidase (Bos taurus); assay: Competitive inhibition of bovine liver beta-galactosidase using 4-nitrophenyl-beta-D-galactopyranoside substrate measured over 240 mins at 10 mins intervals by UV/Vis spectroscopy based Eddie-Hofstee plot

| Structure (SMILES) | Ki (Beta-galactosidase [1]) [nM] | inhibition activity (qualitative) (Aspergillus oryzae [2]) | IC50 (Beta-galactosidase [3]) [µM] | Inhibition mode (qualitative, Lineweaver-Burk) [4] | Activity [5] | inhibition activity (Aspergillus oryzae [6]) | IC50 [7] [nM] | Activity (Aspergillus oryzae [8]) | Ki [9] [nM] | competitive inhibition (qualitative call) [10] |
| --- | --- | --- | --- | --- | --- | --- | --- | --- | --- | --- |
| CO[C@H]1C(NCc2ccc(C)cc2)=N[C@H](CO)[C@H](O)[C@@H]1O | 1500 | Active | 10.8 | Active | inactive | Active | 41400 | inactive | 3400 | Active |
| N=C1N[C@H](CO)[C@H](O)[C@H](O)[C@H]1O | 2000 | Active | > 50 | Active | inactive | Active | 830 | inactive | 150 | Active |
| OC[C@H]1N/C(=N\Cc2ccccc2)[C@H](O)[C@@H](O)[C@H]1O | 0.05 | Active | 0.0189 | Active | inactive | Active | 49 | inactive | 21.1 | Active |
